By IC50 is commonly meant the point on the concentration scale where inhibition reaches its midpoint. A low value points to greater potency. The kinact is the rate constant of inactivation at saturating inhibitor.

The target of assay [1] is T1, Aromatase (Homo sapiens, UniProt P11511).
T1 sequence (P11511 whole entry): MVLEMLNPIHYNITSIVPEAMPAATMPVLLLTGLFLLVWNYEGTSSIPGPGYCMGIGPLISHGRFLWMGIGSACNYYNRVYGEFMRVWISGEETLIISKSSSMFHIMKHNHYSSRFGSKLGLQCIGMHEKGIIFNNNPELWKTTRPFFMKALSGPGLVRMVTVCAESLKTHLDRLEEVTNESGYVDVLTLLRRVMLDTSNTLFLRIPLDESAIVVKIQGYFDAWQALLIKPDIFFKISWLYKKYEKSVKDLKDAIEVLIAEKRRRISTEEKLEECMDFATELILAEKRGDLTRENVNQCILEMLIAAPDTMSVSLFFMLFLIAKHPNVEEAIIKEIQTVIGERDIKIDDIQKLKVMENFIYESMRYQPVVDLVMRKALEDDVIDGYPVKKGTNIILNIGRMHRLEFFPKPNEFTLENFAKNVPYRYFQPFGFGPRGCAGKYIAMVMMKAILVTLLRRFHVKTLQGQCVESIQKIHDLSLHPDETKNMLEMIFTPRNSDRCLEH
Briefly: The binding affinity was determined on Cytochrome P450 19A1 by analysis of Dixon plot.

Assay [2] concerns the target T1, Aromatase. Briefly: In vitro competitive inhibitory activity was measured on Cytochrome P450 19A1 of human placental microsomes.
Assay [3] deals with T1, Aromatase. Kind of assay: Time dependent inactivation of Cytochrome P450 19A1 was obtained by Kitz-Wilson plot.
Assay [4] deals with T1, Aromatase. Briefly: Time dependent inactivation of aromatase cytochrome P450 19A1 from Kitz-Wilson plot. In short, it runs like this:
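Human placental microsomes (105000g pellet, washed with 0.05 mM dithiothreitol, lyophilized) incubated with inhibitor plus NADPH in 67 mM phosphate buffer in air. Residual aromatase activity then measured in 5-min kinetic assay by 3H2O release from [1β-3H]androstenedione. Pseudo-first-order loss over first 12 min analysed by Kitz-Wilson method. Double-reciprocal plot of kobs versus inhibitor concentration gave kinact and Ki. Points are means of duplicates.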

In assay [5] the target is T1, Aromatase. Briefly: Binding affinity for aromatase cytochrome P45019A1 by analysis of Dixon plot.

`C[C@]12CC[C@H]3[C@@H](CC=C4CCCC[C@@]43CO)[C@@H]1CCC2=O` yielded a Ki at Aromatase [1] of 1 µM. For the same molecule, on Aromatase [2], the IC50 is 6.9 µM.

`C[C@]12CCCCC1=CC[C@@H]1[C@@H]2CC[C@]2(C)C(=O)CC[C@@H]12` yielded a Ki at Aromatase [1] of 0.12 µM. The same molecule came in with an IC50 on Aromatase [2] of 0.66 µM.

For `CC12CCC3C(C(=O)C=C4C=CCCC43C)C1CCC2=O` (stereo unspecified), the Ki came to 0.22 µM at Aromatase [1] and 0.18 µM on Aromatase [3]. For the same molecule, at Aromatase [2], the half-inhibitory concentration (IC50) was 1.8 µM. Moreover, the kinact on Aromatase [3] was 0.00198 s⁻¹.

On Aromatase [1], `CC12CCCCC1=CC(=O)C1C2CCC2(C)C(O)CCC12` (stereo unspecified) registered a Ki of 5.5 µM. At Aromatase [2], the IC50 was found to be 42 µM.

`CC12CCC3C(C(=O)C=C4C=CCCC43C=O)C1CCC2=O` (stereo unspecified): the Ki at Aromatase [1] came out at 1.8 µM. Also, at Aromatase [4], the Ki stood at 2.9 µM and the kinact was 0.00315 s⁻¹. This molecule also showed an IC50 at Aromatase [2] of 11 µM.

Take `CC12CCC3C(C(=O)C=C4C=CCCC43CO)C1CCC2=O` (stereo unspecified): the values for the Ki on Aromatase [1] and on Aromatase [4] were 15 µM and 7 µM, respectively. For the same molecule, on Aromatase [4], the kinact was 0.00147 s⁻¹. The IC50 on Aromatase [2] amounted to 60 µM.

Take `CC12CCC3C(C(=O)C=C4CCCCC43CO)C1CCC2=O` (stereo unspecified): the Ki at Aromatase [1] and on Aromatase [3] was 11 µM throughout. Further, at Aromatase [2], the IC50 is 56 µM. Also, at Aromatase [3], the kinact was 0.000967 s⁻¹.

The molecule `CC12CCC3C(CC=C4CCCCC43CO)C1CCC2O` (stereo unspecified) came in with an IC50 at Aromatase [2] of 62 µM. The same molecule yielded a Ki at Aromatase [5] of 9.8 µM.

At Aromatase [2], `CC12CCC3C4CCC(=O)C=C4CCC3C1CCC2=O` (stereo unspecified) gave an IC50 of 1.2 µM. At Aromatase [5], this molecule yielded a Ki of 0.14 µM.

In the case of `CC12CCC=CC1=CC(=O)C1C2CCC2(C)C1CC[C@@H]2O` (stereo partly specified), the Ki on Aromatase [1] stood at 5.3 µM. Besides, the IC50 at Aromatase [2] was 42 µM.

At Aromatase [1], `CC12CCC3C(C(=O)C=C4CCCCC43CO)C1CCC2O` (stereo unspecified) had a Ki of 45 µM. For the same molecule, the IC50 on Aromatase [2] came out at 140 µM.

The molecule `CC12CCCCC1=CCC1C2CCC2(C)C(O)CCC12` (stereo unspecified) displayed a Ki at Aromatase [1] of 3 µM. On Aromatase [2], this molecule came in with an IC50 of 30 µM.

For the molecule `CC12CCC3C(C(=O)C=C4CCCCC43C)C1CCC2=O` (stereo unspecified), the Ki at Aromatase [1] is 0.25 µM. In addition, the IC50 at Aromatase [2] was 1.8 µM. On Aromatase [3], the Ki amounted to 0.15 µM and the kinact is 0.00115 s⁻¹.

`CC12CCC3C4CCCCC4=CC(=O)C3C1CCC2=O` (stereo unspecified) came in with a Ki at Aromatase [1] of 2.4 µM. The molecule also registered an IC50 at Aromatase [2] of 28 µM. On Aromatase [3], the Ki was 2.6 µM and the kinact is 0.00113 s⁻¹.

As for `CC12CCC=CC1=CCC1C2CCC2(C)C1CC[C@@H]2O` (stereo partly specified), at Aromatase [1], the Ki worked out at 2 µM. The IC50 at Aromatase [2] was 18 µM.

At Aromatase [1], `CC12CCC3C(CC=C4C=CCCC43C)C1CCC2=O` (stereo unspecified) showed a Ki of 0.058 µM. This molecule also gave a concentration for half-maximal inhibition (IC50) at Aromatase [2] of 0.34 µM.

With `CC12CCC3C(C(=O)C=C4CCCCC43C=O)C1CCC2=O` (stereo unspecified), the Ki on Aromatase [1] is 13 µM. Also, the IC50 on Aromatase [2] was found to be 60 µM. For the same molecule, on Aromatase [3], the Ki was 20 µM and the kinact was 0.00238 s⁻¹.

As for `CC12CCC3C(CC=C4CCCCC43C)C1C[C@@H](Br)C2=O` (stereo partly specified), on Aromatase [1], the Ki amounted to 11 µM. Further, the IC50 on Aromatase [2] worked out at 55 µM.

The molecule `CC12CCC3C4CCC=CC4=CC(=O)C3C1CCC2=O` (stereo unspecified) gave a Ki on Aromatase [1] of 3 µM. The molecule also displayed an IC50 on Aromatase [2] of 33 µM.

At Aromatase [2], `CC12CCC3C(CC=C4CCCCC43C=O)C1CCC2=O` (stereo unspecified) came in with an IC50 of 9 µM. This molecule yielded a Ki on Aromatase [5] of 1.4 µM.

In the case of `C[C@]12CCC(=O)C=C1CC[C@@H]1[C@@H]2CC[C@]2(C)C(=O)CC[C@@H]12` [ANDROSTENEDIONE], the IC50 on Aromatase [2] was 0.3 µM. On Aromatase [5], this molecule registered a Ki of 0.02 µM.

These data come from ChEMBL document CHEMBL1127575, “Synthesis of androst-5-en-7-ones and androsta-3,5-dien-7-ones and their related 7-deoxy analogs as conformational and catalytic probes for the active site of aromatase” (J Med Chem, 1994).
